Measurements as given in ChEMBL document CHEMBL3600297, “N-Sulfonyl-aminobiaryls as Antitubulin Agents and Inhibitors of Signal Transducers and Activators of Transcription 3 (STAT3) Signaling” (J Med Chem, 2015).
Active and inactive are the calls of the source. The calls are words filed in the database; no cut-off is given here.

Columns and labels:
Tubulin (Sus scrofa) [1] = target: T1, Tubulin (Sus scrofa) (UniProt P02554+P02550); experiment: Inhibition of porcine tubulin polymerization at 10 uM measured every min for 30 mins by spectrophotometric analysis; format: protein assay
T1 sequence (P02550 whole entry, looked up): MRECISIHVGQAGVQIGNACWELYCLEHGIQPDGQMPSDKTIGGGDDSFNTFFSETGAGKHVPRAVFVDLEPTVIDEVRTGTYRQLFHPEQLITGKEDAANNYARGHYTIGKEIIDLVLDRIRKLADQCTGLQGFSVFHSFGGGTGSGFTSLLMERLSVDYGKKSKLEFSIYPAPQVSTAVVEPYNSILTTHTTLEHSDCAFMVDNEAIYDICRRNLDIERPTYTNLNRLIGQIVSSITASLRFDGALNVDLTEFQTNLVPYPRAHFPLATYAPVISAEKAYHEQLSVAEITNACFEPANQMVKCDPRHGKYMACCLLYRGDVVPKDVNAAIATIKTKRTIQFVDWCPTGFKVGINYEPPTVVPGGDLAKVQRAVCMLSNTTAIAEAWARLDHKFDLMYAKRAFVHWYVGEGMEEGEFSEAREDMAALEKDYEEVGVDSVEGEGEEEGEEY
T1 sequence (P02554 whole entry, looked up): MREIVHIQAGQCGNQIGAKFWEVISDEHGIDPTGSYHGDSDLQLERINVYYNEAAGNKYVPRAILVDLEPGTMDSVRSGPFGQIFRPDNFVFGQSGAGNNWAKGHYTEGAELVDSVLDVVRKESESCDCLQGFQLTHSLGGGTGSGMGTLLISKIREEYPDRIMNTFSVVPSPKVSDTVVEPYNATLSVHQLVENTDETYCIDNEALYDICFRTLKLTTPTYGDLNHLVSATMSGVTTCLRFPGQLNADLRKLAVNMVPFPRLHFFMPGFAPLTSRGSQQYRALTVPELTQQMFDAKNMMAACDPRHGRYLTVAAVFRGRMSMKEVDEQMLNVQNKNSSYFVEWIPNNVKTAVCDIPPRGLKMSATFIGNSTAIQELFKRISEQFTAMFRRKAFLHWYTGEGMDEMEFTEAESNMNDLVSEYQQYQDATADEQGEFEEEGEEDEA
Method in brief: (§1)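 Cold porcine tubulin (>99% pure) in G-PEM buffer (80 mM PIPES, 2 mM MgCl2, 0.5 mM EGTA, 1 mM GTP, pH 6.9) with 15% glycerol, with or without compound. Kinetic turbidity at 340 nm, read each minute for 30 min at 37 °C. DMSO control.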

A549 [2] = experiment: Induction of microtubule destabilization in human A549 cells at 1 uM after 24 hrs by DAPI staining-based immunofluorescence confocal microscopic analysis; format: cell-based
Method in brief: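 A549 seeded sparsely on chamber slides and treated 24 h; cold MeOH fixation (−20 °C, 15 min), blocked with 0.1% Triton X-100 in PBS 30 min at 37 °C. Monoclonal anti-β-tubulin 1 h at 37 °C, then FITC anti-mouse IgG, DAPI nuclear counterstain; confocal imaging.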

ASPC1 = experiment: Cytotoxicity against human AsPC1 cells assessed as growth inhibition after 48 hrs by sulforhodamine B assay; format: functional; conditions: ASPC1, 48 h
Method in brief: (§2)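 Seeded at (3−5) × 10^3 cells/well. A time-zero plate was TCA-fixed after attachment. Next day, cells got vehicle (0.1% DMSO) or a rising concentration gradient for 48 h, then 10% TCA fixation, 0.4% SRB in 1% AcOH, A515 read. GI50 taken relative to the time-zero absorbance; at least three independent runs, mean ± SD.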

A549 [3] = experiment: Cytotoxicity against human A549 cells assessed as growth inhibition after 48 hrs by sulforhodamine B assay; format: functional; conditions: A549, 48 h; method in brief: as §2
[4] = Cytotoxicity against human Hep3B cells assessed as growth inhibition after 48 hrs by sulforhodamine B assay; format: functional, Hep 3B2; method in brief: as §2
PC-3 = experiment: Cytotoxicity against human PC3 cells assessed as growth inhibition after 48 hrs by sulforhodamine B assay; format: functional; conditions: PC-3, 48 h; method in brief: as §2
A549 [5] = experiment: Effect on G2/M phase in human A549 cells after 24 hrs by propidium iodide staining-based flow cytometric analysis; format: functional, cell-based
Method in brief: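 A549 given the indicated concentration for 24 h, fixed in 75% ethanol overnight at −20 °C, washed in cold PBS, 30 min in phosphate–citric acid buffer pH 7.8 at room temperature. Stained with propidium iodide buffer containing 0.1% Triton X-100 and RNase A; DNA content read on a FACScan.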

Tubulin (Sus scrofa) [6] = target: T1, Tubulin (Sus scrofa); experiment: Inhibition of porcine tubulin polymerization measured every min for 30 mins by spectrophotometric analysis; format: protein assay; method in brief: as §1
Tubulin = experiment: Displacement of [3H]-colchicine from tubulin (unknown origin) preincubated with protein for 1 hr followed by [3H]-colchicine addition measured after 3 hrs by scintillation counting analysis; format: protein-complex assay, Homo sapiens

Question: With `CC[C@]1(O)C[C@H]2CN(CCc3c([nH]c4ccccc34)[C@@](C(=O)OC)(c3cc4c(cc3OC)N(C=O)[C@H]3[C@@](O)(C(=O)OC)[C@H](OC(C)=O)[C@]5(CC)C=CCN6CC[C@]43[C@@H]65)C2)C1` as the compound, how does the inhibition (Tubulin (Sus scrofa) [1]) read?
Answer: The inhibition was “Active”.

Question: What about the Activity (A549 [2]) of the same compound?
Answer: Its Activity is “Active”.

Question: Which results are given for `COc1ccc(S(=O)(=O)Nc2ccccc2-c2ccc(F)c(F)c2)cc1`?
Answer: GI50 (ASPC1): 280 nM; GI50 (A549 [3]): 300 nM; GI50 [4]: 150 nM; GI50 (PC-3): 190 nM

Question: With `Cc1ccc(S(=O)(=O)OCC(=O)Nc2ccc(C(=O)O)c(O)c2)cc1` as the compound, how does the Activity (A549 [5]) read?
Answer: Its Activity is “inactive”.

Question: With `COc1ccc(S(=O)(=O)N(CCCl)c2ccccc2-c2ccc(C#N)cc2)cc1` as the compound, how does the GI50 (ASPC1) read?
Answer: Its GI50 is 4790 nM.

Question: What about the GI50 (A549 [3]) of the same compound?
Answer: Its GI50 is 1500 nM.

Question: What about the GI50 [4] of the same compound?
Answer: Its GI50 is 1550 nM.

Question: What about the GI50 (PC-3) of the same compound?
Answer: The GI50 was 6520 nM.

Question: With `COc1ccc(S(=O)(=O)Nc2ccccc2-c2ccc(C#N)c(F)c2)cc1` as the compound, how does the inhibition (Tubulin (Sus scrofa) [6]) read?
Answer: Its inhibition is “Dose-dependent effect”.

Question: And the IC50 (Tubulin)?
Answer: The IC50 was 670 nM.

Question: Which results are given for `COc1ccc(S(=O)(=O)Nc2cccnc2Nc2ccc(O)cc2)cc1` [ABT-751]?
Answer: GI50 (ASPC1): 4110 nM; GI50 (A549 [3]): 5330 nM; GI50 [4]: 840 nM; GI50 (PC-3): 620 nM
